Source: ChEMBL document CHEMBL1649368, “Novel isatinyl thiosemicarbazones derivatives as potential molecule to combat HIV-TB co-infection” (Eur J Med Chem, 2011)
pEC50, pIC50: −log10 of the molar value. Values after ≈ are worked out from the molar mass of the structure shown.

What was measured:
[1] = Cytotoxicity against human MT4 cells after 5 days by spectrophotometry; type: cell-based
Outline: (§1)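 MT-4 cells were grown in RPMI-1640 DM with 10% heat-inactivated calf serum and gentamicin. HIV-1 IIIB (100 CCID50) or mock infection was run in parallel with compounds in triplicate, at 37 °C and 5% CO2 for 5 days. Viability was read by MTT spectrophotometry. EC50 was the 50% reduction in virus cytopathic effect; CC50 was the 50% loss of mock-infected cell viability.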

[2] = target: T1, Isocitrate lyase (Mycobacterium tuberculosis) (UniProt P9WKK7); test: Inhibition of Mycobacterium tuberculosis isocitrate lyase […]
T1 sequence (whole entry): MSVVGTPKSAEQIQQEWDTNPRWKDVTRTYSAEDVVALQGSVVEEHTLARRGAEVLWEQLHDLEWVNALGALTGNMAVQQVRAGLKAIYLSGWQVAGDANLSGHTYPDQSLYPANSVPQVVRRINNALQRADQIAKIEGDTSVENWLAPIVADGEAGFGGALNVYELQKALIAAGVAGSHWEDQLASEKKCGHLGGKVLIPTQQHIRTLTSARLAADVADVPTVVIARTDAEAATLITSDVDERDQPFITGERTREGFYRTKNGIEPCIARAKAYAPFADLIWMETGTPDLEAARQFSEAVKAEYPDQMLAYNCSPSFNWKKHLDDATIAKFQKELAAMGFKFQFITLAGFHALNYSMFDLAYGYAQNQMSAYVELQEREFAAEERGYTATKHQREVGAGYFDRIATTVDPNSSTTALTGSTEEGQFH
Outline: (§2)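 Isocitrate lyase activity was measured at 37 °C as glyoxylate-phenylhydrazone formation from isocitrate with phenylhydrazine, MgCl2 and 2-mercaptoethanol in potassium phosphate buffer. After 10 min the mixture was diluted and absorbance read at 324 nm. Test compounds were added from a 10 mM solution; the 3-nitropropionic acid reference came from a 100 mM solution. % inhibition = (control − test)/control × 100.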

[3] = test system: Mycobacterium tuberculosis; test: Antimycobacterial activity against Mycobacterium tuberculosis H37Ra by agar dilution method; type: functional
Outline: (§3)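 Log-phase MTB was tested by agar dilution on Middlebrook 7H11 with OADC, following NCCLS guidance. MIC was the lowest concentration giving complete growth inhibition, determined in triplicate.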

[4] = test system: Mycobacterium tuberculosis; test: Antimycobacterial activity against Mycobacterium tuberculosis H37Ra assessed as inhibition of bacterial growth in log phase by agar dilution method; type: functional; outline: as §3
[5] = test system: Human immunodeficiency virus 1; test: Antiviral activity against HIV1 3B infected in human MT4 cells assessed as protection against virus-induced cytopathogenicity after 5 days by microtiter plate analysis; type: functional, organism-based; details: Human immunodeficiency virus 1, 3B, MT4, 120 h; outline: as §1
[6] = test system: Mycobacterium tuberculosis; test: Antimycobacterial activity against Mycobacterium tuberculosis H37Ra assessed as inhibition of bacterial growth in dormant phase; type: functional
Outline: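 MTB grown in 7H9 with glycerol, OADC and Tween 80 at 37 °C with rolling to OD600 ~0.6, then washed and held in PBS 6 weeks at 37 °C. Starved cells (~1×10^7 in 1 mL PBS) were exposed to compounds in DMSO at various concentrations for 7 days with shaking. After washing, dilutions were plated on antibiotic-free 7H11 and counted after 4 weeks. MIC was complete growth inhibition, in triplicate.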

[7] = target: Human immunodeficiency virus type 1 reverse transcriptase (Human immunodeficiency virus 1, UniProt Q72547); test: Inhibition of HIV1 reverse transcriptase
Outline: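 The radiometric reaction used wild-type RT in 50 mM Tris-HCl pH 7.8 with DTT, glutathione, EDTA, KCl, MgCl2, BSA, Triton X-100, poly(rC)·oligo(dG) template/primer and [3H]dGTP. It ran 15 min at 37 °C, was stopped with carrier DNA, pyrophosphate and TCA, and held on ice 30 min.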

[8] = target: T1, Isocitrate lyase (Mycobacterium tuberculosis); test: Inhibition of Mycobacterium tuberculosis isocitrate lyase at 100 mM; outline: as §2

| Compound | CC50 at 120 h [1] | inhibition [2] | MIC [3] | MIC [4] | pEC50 [5] | MIC [6] | pIC50 [7] | inhibition [8] |
| --- | --- | --- | --- | --- | --- | --- | --- | --- |
| CONC(=S)N/N=C1\C(=O)N(CN2CCN(c3ccc(Cl)cc3)CC2)c2ccc(F)cc21 | 347 µM | 28.4% | 3.27 µM (≈ 1.56 µg/mL) | 0.67 µM (≈ 0.32 µg/mL) | 5.42 | 42.1 µM (≈ 20.1 µg/mL) | 4.78 | – |
| CCN(CC)CN1C(=O)/C(=N\NC(=S)NOC)c2cc(C)ccc21 | 573 µM | 18.9% | 8.96 µM (≈ 3.13 µg/mL) | – | 4.27 | – | – | – |
| O=C(O)CC[N+](=O)[O-] | – | – | – | – | – | – | – | 66% |
| Cc1ccc2c(c1)/C(=N/NC(=S)NO)C(=O)N2CN1CCN(c2ccc(Cl)cc2)CC1 | 335 µM | 11% | 6.82 µM (≈ 3.13 µg/mL) | – | 5.21 | – | 4.63 | – |
| CONC(=S)N/N=C1\C(=O)N(CN2CCN(c3cc4c(cc3F)c(=O)c(C(=O)O)cn4C3CC3)CC2)c2ccc(C)cc21 | 232 µM | 63.4% | 0.66 µM (≈ 0.401 µg/mL) | – | 5.04 | – | – | – |
| CONC(=S)N/N=C1\C(=O)N(CN2CCN(c3ccc(Cl)cc3)CC2)c2ccc(C)cc21 | 300 µM | 9.49% | 3.3 µM (≈ 1.56 µg/mL) | 0.65 µM (≈ 0.307 µg/mL) | 5.77 | 20.4 µM (≈ 9.64 µg/mL) | 4.94 | – |
| CONC(=S)N/N=C1\C(=O)N(CN2CCN(c3ccc(Cl)cc3)CC2)c2ccc(Cl)cc21 | 229 µM | 6.38% | 6.34 µM (≈ 3.13 µg/mL) | 6.82 µM (≈ 3.37 µg/mL) | 5.61 | 27.3 µM (≈ 13.5 µg/mL) | 6.60 | – |
| CONC(=S)N/N=C1\C(=O)N(CN2CCN(c3ccc(OC)cc3)CC2)c2ccc(C)cc21 | 324 µM | 23.3% | 6.68 µM (≈ 3.13 µg/mL) | 0.16 µM (≈ 0.075 µg/mL) | 5.01 | 9.74 µM (≈ 4.56 µg/mL) | – | – |
| O=C1/C(=N\NC(=S)NO)c2cc(F)ccc2N1CN1CCN(c2ccc(Cl)cc2)CC1 | 194 µM | 18.5% | 3.37 µM (≈ 1.56 µg/mL) | – | 5.16 | – | – | – |
| CCn1cc(C(=O)O)c(=O)c2cc(F)c(N3CCN(CN4C(=O)/C(=N\NC(=S)NOC)c5cc(F)ccc54)CC3)cc21 | 144 µM | – | 0.67 µM (≈ 0.402 µg/mL) | 4.25 µM (≈ 2.55 µg/mL) | 4.98 | 17 µM (≈ 10.2 µg/mL) | – | – |
| CCn1cc(C(=O)O)c(=O)c2cc(F)c(N3CCN(CN4C(=O)/C(=N\NC(=S)NO)c5cc(C)ccc54)C(C)C3)c(F)c21 (stereo unspecified) | 244 µM | – | 0.65 µM (≈ 0.399 µg/mL) | 0.64 µM (≈ 0.393 µg/mL) | 4.93 | 34.6 µM (≈ 21.2 µg/mL) | – | – |
| CONC(=S)N/N=C1\C(=O)N(CN2CCOCC2)c2ccc(F)cc21 | 274 µM | 15.9% | 4.25 µM (≈ 1.56 µg/mL) | 3.37 µM (≈ 1.24 µg/mL) | 4.54 | 13.5 µM (≈ 4.95 µg/mL) | – | – |
